Among the data in ChEMBL document CHEMBL3526081 (Drug Metab Dispos, 2011) are Retention_time values, retold here.

The test system of this data set is Liver microsome. Put plainly: Retention time in Sprague-Dawley rat liver microsomes treated with 100 uM cinobufagin at 37 degC after 30 mins by UFLC-DAD-ESI-MS analysis. It is filed as ADME. Particulars: 0.5 h. In a few lines:
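Male Sprague-Dawley rat microsomes (0.3 mg/ml) were incubated with CB (100 µM) at 37°C for 30 min, with and without NADPH-generating system. Separation was on an ODS column at 40°C using an acetonitrile/0.5% formic acid water gradient at 0.4 ml/min, with DAD detection at 294 nm plus ESI-MS.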
For orientation: Liver microsomes are vesicles of endoplasmic reticulum, rich in cytochrome P450 enzymes.
In the case of `CC(=O)O[C@H]1[C@H]2O[C@]23[C@@H]2CC[C@@H]4C[C@H](O)CC[C@]4(C)[C@H]2CC[C@]3(C)[C@H]1c1ccc(=O)oc1`, the Retention_time was 10.59 min. To `C[C@]12CC[C@@H](O)C[C@H]1CC[C@@H]1[C@@H]2CC[C@]2(C)[C@@H](c3ccc(=O)oc3)[C@@H](O)[C@H]3O[C@]132` belongs 8.32 min; to `C[C@]12CC[C@H](O)C[C@H]1CC[C@@H]1[C@@H]2CC[C@]2(C)[C@@H](c3ccc(=O)oc3)[C@@H](O)[C@H]3O[C@]132` [DESACETYLCINOBUFAGIN], 6.95 min.
